Source: PubChem BioAssay
FN deposit inh = fibronectin deposition inhibition | AID 743247 | 0.086% of 350,000 active | inhibition, % at 12.6 µM | AH1F fibroblasts, Alexa488-fibronectin deposition fluorescence, overnight;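 active means mean inhibition across replicates of 30% or more, regardless of how many single replicates reach that level; inconclusive means mean under 30% yet at least half of replicates reach 30%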;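 further: positive control wells lacked labelled fibronectin entirely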
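Test system: AH1F fibroblast monolayer depositing Alexa488-labelled fibronectin into matrix. Input: 10000 cells per well. Technique: fluorescence, ex 485 nm, em 525 nm. Buffer or medium: DMEM plus 2% serum, read in PBS. Timing: 1 h cell adhesion before compound, then overnight fibronectin incubation. Compound: single dose, pinned. Read-out basis: inhibition from reduced deposited-fibronectin fluorescence.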
HIV Env fusion = blocks HIV Env-driven cell-cell fusion; 1.1% of 360,000 active; AID 651610; HeLa-JRFL Env/CEM21 cell fusion, luciferase; inhibition, % at 12.3 µM;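 active means mean replicate inhibition score of at least 50 and every replicate individually at or above 50; inconclusive means only one of the two criteria met; inactive means mean below 50 and not all replicates reaching 50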;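 further: 0% = plate neutral controls and 100% = maraviroc near 300 nM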
PAX8 inh HTS = inhibitors of PAX8 transcriptional activity in RMG-I cells | RMG-I TPO-luciferase reporter, SteadyGlo, 24 h | inhibition, % at 12.6 µM | 1.2% of 360,000 active;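 active means mean replicate inhibition at least 60% with every replicate also reaching 60%; inconclusive means only one of the two criteria is met; inactive means mean below 60% and not all replicates reaching 60%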;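 further: luciferase light reporting Pax8 driven TPO promoter activity; plate controls were median of neutral control wells for no effect and mitoxantrone controls for full effect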
MLL AF4-AF9 inh = inhibitors of human MLL-AF4/AF9 interaction; P42568; AlphaScreen, biotin-AF4 peptide binding to FLAG-AF9; inhibition, % at 10 µM; 0.47% of 350,000 active;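 active means every replicate reaching a set inhibition limit, whatever the replicate mean, cut at about 25% in these data; inconclusive means mean inhibition reaches that limit but some replicates miss it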;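 further: 0% = plate neutral control median and 100% = total signal loss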
Target sequence (P42568 whole entry, looked up): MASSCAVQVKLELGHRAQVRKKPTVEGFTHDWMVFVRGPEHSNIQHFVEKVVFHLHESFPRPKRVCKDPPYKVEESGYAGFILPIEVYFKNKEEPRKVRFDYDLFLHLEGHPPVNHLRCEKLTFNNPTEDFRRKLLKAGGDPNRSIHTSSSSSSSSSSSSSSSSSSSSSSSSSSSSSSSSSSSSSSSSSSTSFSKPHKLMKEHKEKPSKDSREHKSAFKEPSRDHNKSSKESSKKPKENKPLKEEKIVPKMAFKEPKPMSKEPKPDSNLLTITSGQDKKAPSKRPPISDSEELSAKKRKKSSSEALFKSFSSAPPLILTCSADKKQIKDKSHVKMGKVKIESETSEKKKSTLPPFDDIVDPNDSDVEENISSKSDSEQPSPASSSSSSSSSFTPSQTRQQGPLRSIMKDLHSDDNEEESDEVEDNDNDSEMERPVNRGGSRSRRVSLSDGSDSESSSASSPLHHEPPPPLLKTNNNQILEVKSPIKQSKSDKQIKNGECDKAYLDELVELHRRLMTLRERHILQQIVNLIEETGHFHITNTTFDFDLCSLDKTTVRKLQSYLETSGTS
Glyco luc inh = blocks N-linked glycosylation in D54 reporter cells | D54 ERlucT glycosylation luciferase reporter, 24 h; percent of 100 nM tunicamycin response | reporter increase, % at 12.5 µM | 0.23% of 360,000 active;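 active means mean luciferase reporter signal, scaled so untreated is 0 and the glycosylation-blocking control 100, at or above a set limit in every replicate; inconclusive means mean reaches the limit but not every replicate does; inactive means mean below the limit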;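 further: luciferase carries N-glycosylation sites so blocking glycosylation raises the light; 0% = median of neutral control wells and 100% = median of 100 nM tunicamycin wells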
EWS-Fli inh = blocks EWS/Fli oncoprotein-driven transcription. inhibition, % at 12.6 µM. 0.67% of 350,000 active. A673 NR0B1-luciferase reporter, viability-normalised;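 active means mean inhibition of at least 50% after viability correction, with every replicate also passing that limit; inconclusive means mean reaches 50% but only one of two replicates passes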;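 further: firefly luciferase signal divided by Alamar Blue viability fluorescence both relative to DMSO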
Active calls of the source: *; i = inactive; ? = inconclusive; · = not tested or not shown; [ ] = remark or other dose. Only some compounds are listed: those with a hit (about 2.5% of all), similar ones and a draw of the others.

SMILES	FN deposit inh	HIV Env fusion	PAX8 inh HTS	MLL AF4-AF9 inh	Glyco luc inh	EWS-Fli inh
C[C@H](CO)N1C[C@H](C)[C@H](CN(C)C(=O)Oc2ccccc2)OCc2ccccc2-c2c(n(C)c3ccccc23)C1=O	6	·	1	1	·	2
Cc1ccc(N2C(=O)NC(=O)/C(=C\C=C\c3ccco3)C2=O)cc1	-2	-245	10	-13	42*	56*
O=c1[nH]c2ccccc2n1C1CCN(C(c2nnnn2C2CCCC2)C2CC2)CC1 (stereo unspecified)	8	-3	11	6	3	14
CC(=O)O[C@H]1C[C@@H]2OC3C=C(C)CCC3(C)[C@@]1(C)[C@@]21CO1 (stereo partly specified)	6	72*	110*	-2	-18	27
Cc1ccccc1-[n+]1c(-c2ccccc2)cc(-c2ccccc2)cc1-c1ccccc1	6	68*	95*	7	21	43
O=C(Cc1cccnc1)N1CCCCN2[C@H](CO)[C@H](c3ccc(/C=C/c4ccccc4)cc3)[C@H]2C1	·	·	11	16	·	6
O=C(NCC1=C(c2cccc3ccccc23)C[C@@H]2CC[C@H]1N2Cc1ccco1)c1ccc([N+](=O)[O-])cc1	-26	·	34	25*	-8	5
C[C@H](CO)N1C[C@H](C)[C@@H](CN(C)C(=O)Oc2ccccc2)OCc2ccccc2-c2c(n(C)c3ccccc23)C1=O	4	·	·	·	·	·
O=c1[nH]c2ccccc2n1C1CCN(C(c2nnnn2Cc2ccccc2)C2CC2)CC1 (stereo unspecified)	6	33	86*	0	-3	5
OCCNc1c2c(nc3ccccc13)CCCC2	·	·	·	·	-1	·
COC(=O)[C@@H]1[C@@H](CO)[C@@H]2Cn3c(ccc(-c4ccc(F)cc4)c3=O)[C@H]1N2Cc1ccccc1	·	·	-15	3	·	-6
O=c1[nH]c2ccccc2n1C1CCN(C(CCc2ccccc2)c2nnnn2Cc2ccccc2)CC1 (stereo unspecified)	41*	66*	108*	0	-21	24
CN(C)C1C(=O)C(C(N)=O)=C(O)C2(O)C(=O)C3=C(O)c4c(O)cccc4C(C)(O)C3C(O)C12 (stereo unspecified)	0	63*	11	6	0	2
C/C=C/c1ccc(C2[C@@H]3CN(C(=O)C4CCOCC4)C[C@H]2N3)cc1 (stereo partly specified)	-6	·	-10	-2	·	-18
O=C(Cc1cccnc1)N1CCCCN2[C@H](CO)[C@@H](c3ccc(/C=C/c4ccccc4)cc3)[C@H]2C1	·	·	-8	27*	·	-11
CC(=O)N1C[C@@H]2N[C@H](C1)C2c1ccccc1 (stereo partly specified)	-6	·	·	·	·	·
C=CCN1[C@@H]2CN(C(=O)NC(C)C)C[C@H]1C2c1ccccc1 (stereo partly specified)	-5	·	·	·	·	·
CCCCCP(=O)(O)c1ccccc1	-3	-4	·	·	-1	·
[O-]c1ccccc1-[n+]1c(-c2ccccc2)cc(-c2ccccc2)cc1-c1ccccc1	1	-6	90*	23	7	38
COC(=O)[C@@H]1[C@@H](CO)[C@@H]2Cn3c(ccc(-c4ccccc4F)c3=O)[C@H]1N2	·	-6[16.7 µM]	1	-5	·	-3
CN1C2CN(CC(F)(F)F)CC1C2c1ccc(Br)cc1 (stereo unspecified)	-19	·	·	·	·	·
C=C1C(=O)O[C@@H]2C[C@@H](C)[C@@H]3C=CC(=O)[C@@]3(C)[C@@H](OC(=O)CC(=O)O[C@H]3[C@@H]4C(=C)C(=O)O[C@@H]4C[C@@H](C)[C@@H]4C=CC(=O)[C@]43C)[C@H]12	28	109*	109*	-42	-21	55*
CC(C)NC(=O)N1C[C@@H]2C(c3ccccc3)[C@H](C1)N2CC1CC1 (stereo partly specified)	4	·	·	·	·	·
NC(N)=N/N=C/c1ccc(N(c2ccccc2)c2ccccc2)cc1	4	9	81*	-28	-19	58*
